The whole screen tested about 220,000 compounds, of which about 390 (0.18%) were called active.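 How the source made its calls: active means activation above its plate's cutoff, the mean activation of test wells on that plate plus 3 SD (cut at about 19% in these data); inactive means the rest.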 For the sample, actives were picked, then their nearest neighbours and some compounds at random.
What follows are compounds tested on transient receptor potential cation channel N1 (TRPN1/NompC), Danio rerio (assay: zebrafish TRPN1 channel agonists, primary screen, cell-based, HEK293, calcium fluorescence (AID 1424;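 further: 0% = DMSO alone and 100% = 87 µM carbachol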)). Conditions: HEK293 zebrafish TRPN1-YFP, Fluo-8 calcium fluorescence; at 3 µM; active compounds read high; 100% = response to 87 µM carbachol.
Outline: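 Assay system: Zebrafish TRPN1-YFP in HEK293 cells | Incubation: Dye loading 1 h at 37 °C, then 30 min room temperature | Measured by: Kinetic Fluo-8 fluorescence, ex 470-495, em 515-575 nm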

SMILES | activation
CCC(C)NC(=O)c1ccc(N2CCC3(CC2)OCCO3)c([N+](=O)[O-])c1 (stereo unspecified) | 0.89% (inactive)
Cc1cc(C(=O)NNC(=S)Nc2ccccc2C)cs1 | 3.43% (inactive)
CN(C)C=NC(=O)c1cccn1-c1ncc(C(F)(F)F)cc1Cl | -0.1% (inactive)
Cc1ccc(NC(=O)CN(C)CC(=O)Nc2cccc(F)c2)cc1[N+](=O)[O-] | 8.52% (inactive)
CCOC(=O)/C(=N\Nc1ccccc1Cl)N(C)C1CCS(=O)(=O)C1 (stereo unspecified) | -0.61% (inactive)
CC(C)(C)c1cc(NC(=O)NN2CCOCC2)nn1-c1c(Cl)cc(Cl)cc1Cl | 0.61% (inactive)
O=S(=O)(/N=C(/Nc1ccccc1)c1ccccc1)c1cccs1 | -0.34% (inactive)
CC(=O)Nc1ccccc1C(=O)C(=O)Nc1ccc(F)cc1 | 0% (inactive)
Cc1nc2sc(C(=O)c3ccccc3)c(N)c2c2c1CCCC2 | -0.99% (inactive)
COc1ccc(OCc2n[nH]c(=S)n2N)cc1 | 0.96% (inactive)
CCCc1nnc(SCC(=O)N2C(C)CCCC2C)n1CC (stereo unspecified) | 37.6% (active)
C=CCNC(=S)N1CCc2[nH]c3ccccc3c2C1 | 0.61% (inactive)
Cc1ccccc1NC(=S)NNC(=O)c1cccc(Br)c1 | 2.03% (inactive)
CC(=O)Oc1ccccc1C(=O)Nc1ncc([N+](=O)[O-])s1 | 22.2% (active)
COc1ccc(C(=O)N/N=c2\oc3ccccc3cc2C(N)=O)cc1 | 1.99% (inactive)
COc1ccc(C(=O)NC(=S)NNC(=O)c2c(-c3ccccc3)noc2C)cc1 | 44% (active)
Cc1onc(-c2ccccc2)c1C(=O)NNC(=S)NC(=O)c1ccc(F)cc1 | 13.6% (inactive)
CC(=O)c1c(C)[nH]c(=S)c(C#N)c1-c1ccc(F)cc1 | -0.66% (inactive)
Cc1cccc(C)c1Nc1c(-c2ccccc2O)nc2ncccn12 | 1.43% (inactive)
CC(C)Cc1nc(Cl)c(C#N)c2c1CCC2 | -2.32% (inactive)
O=C(O)CCC(=O)Nc1nc2ccc([N+](=O)[O-])cc2s1 | -0.08% (inactive)
CC(C)C(=O)Nc1cccc(NC(=S)NC(=O)C(c2ccccc2)c2ccccc2)c1 | 2.14% (inactive)
CCc1c(O)cc2n(c1=O)-c1ccccc1C2(C)C | 1.3% (inactive)

SMILES | activation
Cn1cnc(C(F)(F)F)c1-c1ccc([N+](=O)[O-])cc1 | -1.25% (inactive)
CCOc1ccc2c(=O)c(-c3ccc4c(c3)OCCCO4)c(C)oc2c1 | -1.72% (inactive)
O=C(NCCCN1CCN(c2ccc(F)cc2)CC1)Nc1ccc([N+](=O)[O-])cc1 | 10.4% (inactive)
COc1ccc(C(=O)N/N=C(\C)CC(=O)Nc2ccc(Cl)cn2)cc1 | -1.34% (inactive)
Cc1nn(-c2ccccc2)c(NC(=O)c2cccs2)c(-c2ccc(Cl)cc2)c1=O | -0.42% (inactive)
CN(CC(=O)Nc1cccc(F)c1)CC(=O)Nc1cccc([N+](=O)[O-])c1 | 44.2% (active)
c1ccc2c(c1)OCCOCCOCCO2 | -2.17% (inactive)
Cc1ccc(O)c(NC(=S)NC(=O)COc2ccc(Br)cc2)c1 | 30.4% (active)
CCc1cccc(C)c1NC(=O)COC(=O)Cc1ccsc1 | -0.93% (inactive)
Cc1cc(C)c(S(=O)(=O)N2CCOCC2)cc1C | -0.54% (inactive)
COc1ccc(C(=O)N/N=C2\CCS(=O)(=O)c3ccc(F)cc32)cc1OC | 2.13% (inactive)
C/C(=N\NC(=O)CC(C)C)c1c(C(F)(F)F)[nH]n(-c2nc3ccccc3s2)c1=O | -0.3% (inactive)
Cc1cc(Nc2ccc(Cl)cc2)nc(N2CCOCC2)n1 | -0.78% (inactive)
C/C=N/N(c1ccccc1)c1ccccc1 | 0.69% (inactive)
Cc1ccc(O)c(NC(=O)COc2cc(C)ccc2C)c1 | -0.38% (inactive)
NS(=O)(=O)c1ccc(NC(=O)COC(=O)c2c3c(nc4ccccc24)/C(=C\c2ccc4c(c2)OCO4)CCC3)cc1 | 47.9% (active)
CC(C)CC(CC(C)C)=NNC(=O)c1ccc(CSc2nncn2C)cc1 | -0.24% (inactive)
CCn1c(=S)[nH]c2sc3c(c2c1=O)CCCCC3 | 0.92% (inactive)
O=C(O)c1cccc(N2C(=O)Nc3ccccc3N2O)c1 | -0.51% (inactive)
Cc1cc(N2CCN(c3ccc(F)cc3)CC2)n2ncnc2n1 | 1.97% (inactive)
O=C(NC(=O)N1CCSCC1)c1c(Cl)cccc1Cl | 2.1% (inactive)
CN(C)c1ccnc2sc(C(=O)c3ccccc3)c(N)c12 | -2.41% (inactive)
CCc1nc2ccccc2c(C(=O)NCc2ccc(OC)cc2)c1C | -0.1% (inactive)

— PubChem BioAssay AID1424 (The Scripps Research Institute Molecular Screening Center, 2008)
